Source: ChEMBL document CHEMBL1135679, “Potent delta-opioid receptor agonists containing the Dmt-Tic pharmacophore” (J Med Chem, 2002)
Square brackets hold non-standard residues; d marks the D form. Peptide text beside a SMILES is read from it. Dmt = Cc1cc(O)cc(C)c1C[C@H](N)C(=O)O; Tic = O=C(O)[C@@H]1Cc2ccccc2CN1

Legend:
[1] = Relative binding to mu and delta opioid receptors (ratio of Ki)
[2] = target: Mu-type opioid receptor (Cavia porcellus, UniProt P97266); assay: In vitro inhibitory activity against electrically evoked contractions of guinea pig ileum (GPI); assay type: functional, tissue-based
Outline: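 Isolated tissue bioassay. IC50 read from concentration–response curves of agonist inhibition. Mean ± SE of at least five fresh tissue samples, with an internal standard peptide run for each tissue.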

[3] = target: Delta-type opioid receptor (Rattus norvegicus, UniProt P33533); assay: Inhibition of [3H]DPDPE binding to Opioid receptor delta 1 of rat brain P2 synaptosomes; assay type: subcellular
Outline: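 Rat brain P2 synaptosomes, pretreated 60 min at room temperature in 0.1 M NaCl, 0.4 mM GDP, 50 mM HEPES pH 7.5 and 50 µg/mL trypsin inhibitor, then washed and frozen at -80 °C. Competition against [3H]DPDPE for 2 h at room temperature. Nonspecific binding defined with 2 µM unlabelled peptide. Filtered on GF/C and counted. Five to eight doses in duplicate, 3–5 independent preparations, mean ± SE. Ki via Cheng–Prusoff.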

[4] = target: Delta-type opioid receptor (Mus musculus, UniProt P32300); assay: In vitro inhibitory activity against electrically evoked contractions of in mouse vas deferens (MVD); assay type: functional, tissue-based
[5] = target: Mu-type opioid receptor (Rattus norvegicus, UniProt P33535); assay: Inhibition of [3H]DAGO binding to Opioid receptor mu 1 of rat brain P2 synaptosomes; assay type: subcellular
Outline: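 Competition binding on rat brain P2 synaptosomes. Synaptosomes were preincubated 60 min at room temperature in 0.1 M NaCl, 0.4 mM GDP, 50 mM HEPES pH 7.5 and 50 µg/mL soybean trypsin inhibitor to strip endogenous opioids, then washed, stored at -80 °C, and labelled with [3H]DAGO. Incubation ran 2 h at room temperature to equilibrium. Nonspecific binding was set with 2 µM unlabelled peptide. Bound ligand was collected by GF/C filtration and counted. Five to eight doses in duplicate, 3–5 repetitions on separate preparations, mean ± SE. Ki by Cheng–Prusoff.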

[6] = target: Delta-type opioid receptor (Mus musculus) (UniProt P32300); conditions: Vas deferens
[7] = target: Delta-type opioid receptor (Mus musculus) (UniProt P32300); assay: In vitro inhibitory activity against electrically evoked contractions of the mouse vas deferens (MVD); assay type: functional, tissue-based

Chain of Mu-type opioid receptor (Rattus norvegicus, UniProt P33535) (P33535 whole entry): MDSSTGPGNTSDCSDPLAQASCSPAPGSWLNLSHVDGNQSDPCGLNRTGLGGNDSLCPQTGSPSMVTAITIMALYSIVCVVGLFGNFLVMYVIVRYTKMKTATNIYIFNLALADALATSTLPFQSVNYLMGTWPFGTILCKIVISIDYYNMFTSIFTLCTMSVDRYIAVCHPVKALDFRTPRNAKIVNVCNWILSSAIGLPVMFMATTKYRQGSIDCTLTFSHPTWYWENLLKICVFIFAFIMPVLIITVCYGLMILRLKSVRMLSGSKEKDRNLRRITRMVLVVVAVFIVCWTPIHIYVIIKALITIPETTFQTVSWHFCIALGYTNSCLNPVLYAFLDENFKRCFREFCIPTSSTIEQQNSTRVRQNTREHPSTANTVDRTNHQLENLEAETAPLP
Chain of Mu-type opioid receptor (Cavia porcellus, UniProt P97266) (P97266 whole entry): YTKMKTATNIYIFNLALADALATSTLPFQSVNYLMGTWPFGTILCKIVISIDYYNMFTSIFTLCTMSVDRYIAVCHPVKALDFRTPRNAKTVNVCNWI
Chain of Delta-type opioid receptor (Rattus norvegicus, UniProt P33533) (P33533 whole entry): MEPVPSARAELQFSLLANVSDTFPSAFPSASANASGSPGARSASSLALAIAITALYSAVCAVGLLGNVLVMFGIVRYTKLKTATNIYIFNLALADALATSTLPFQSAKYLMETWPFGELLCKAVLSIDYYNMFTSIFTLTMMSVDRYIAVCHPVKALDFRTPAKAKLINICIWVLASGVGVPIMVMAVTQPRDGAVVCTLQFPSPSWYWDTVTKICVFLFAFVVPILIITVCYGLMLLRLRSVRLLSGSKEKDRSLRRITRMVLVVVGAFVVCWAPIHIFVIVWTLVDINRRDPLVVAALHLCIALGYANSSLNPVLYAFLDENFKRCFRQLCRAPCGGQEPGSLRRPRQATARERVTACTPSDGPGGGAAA
Chain of Delta-type opioid receptor (Mus musculus, UniProt P32300) (P32300 whole entry): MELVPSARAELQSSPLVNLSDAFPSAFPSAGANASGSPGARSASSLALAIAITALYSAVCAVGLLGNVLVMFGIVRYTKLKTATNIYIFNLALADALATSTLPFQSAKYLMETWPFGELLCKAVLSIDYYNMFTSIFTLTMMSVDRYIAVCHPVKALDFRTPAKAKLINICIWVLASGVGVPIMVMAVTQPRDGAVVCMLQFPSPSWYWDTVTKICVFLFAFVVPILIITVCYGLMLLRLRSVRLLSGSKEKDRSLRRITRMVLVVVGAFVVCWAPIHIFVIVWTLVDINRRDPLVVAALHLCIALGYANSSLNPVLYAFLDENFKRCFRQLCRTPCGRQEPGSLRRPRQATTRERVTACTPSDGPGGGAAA
Chain of Delta-type opioid receptor (Mus musculus) (P32300 whole entry): as above

Structure (SMILES)	Selectivity [1]	IC50 [2] [nM]	Ki [3] [nM]	IC50 [4] [nM]	Ki [5] [nM]	Ke [6] [nM]	Ke [7] [nM]
Cc1cc(O)cc(C)c1C[C@H](N)C(=O)N1Cc2ccccc2C[C@H]1C(=O)N[C@@H](CC(=O)O)c1nc2ccccc2[nH]1	122						
Cc1cc(O)cc(C)c1C[C@H](N)C(=O)N1Cc2ccccc2C[C@H]1C(=O)N[C@@H](Cc1nc2ccccc2[nH]1)C(=O)O	516	1560	0.042	0.015	21.7		
Cc1cc(O)cc(C)c1C[C@H](N)C(=O)N1Cc2ccccc2C[C@H]1C(=O)N[C@H](C)c1nc2ccccc2[nH]1	5	6.36	0.047	0.026	0.233		
Cc1cc(O)cc(C)c1C[C@H](N)C(=O)N1Cc2ccccc2C[C@H]1C(=O)N[C@@H](C)C(N)=O (H-[Dmt]-[Tic]-Ala-NH2)	195					10	
CC(C)[C@H](NC(=O)[C@H](CC(=O)O)NC(=O)[C@H](Cc1ccccc1)NC(=O)[C@H](C)NC(=O)[C@@H](N)Cc1ccc(O)cc1)C(=O)N[C@H](C(=O)NCC(=O)O)C(C)C	1140	> 1200	0.24	0.3	272		
Cc1cc(O)cc(C)c1C[C@H](N)C(=O)N1Cc2ccccc2C[C@H]1C(=O)N[C@@H](CC(=O)O)C(N)=O (H-[Dmt]-[Tic]-Asp-NH2)	8880	> 10000	0.289		2560		7.58
Cc1cc(O)cc(C)c1C[C@H](N)C(=O)N1Cc2ccccc2C[C@H]1C(=O)NCc1nc2ccccc2[nH]1		40.7		0.035			
Cc1cc(O)cc(C)c1C[C@H](N)C(=O)N1Cc2ccccc2C[C@H]1C(=O)NCCc1nc2ccccc2[nH]1	82	108				4.78	
C[C@@H](NC(=O)[C@@H](N)Cc1ccc(O)cc1)C(=O)N[C@@H](Cc1ccccc1)C(=O)NCC(=O)N[C@@H](Cc1ccc(O)cc1)C(=O)N1CCC[C@H]1C(=O)N[C@@H](CO)C(N)=O [DERMORPHIN]		1.21			1.22		
Cc1cc(O)cc(C)c1C[C@H](N)C(=O)N1Cc2ccccc2C[C@H]1C(=O)N[C@@H](CC(N)=O)C(=O)O (H-[Dmt]-[Tic]-Asn-OH)	73	> 10000	1.1		80.3	5.88	
Cc1cc(O)cc(C)c1C[C@H](N)C(=O)N1Cc2ccccc2C[C@H]1C(=O)N[C@@H](C)c1nc2ccccc2[nH]1	6.5	71.7	0.063		0.411		
Cc1cc(O)cc(C)c1C[C@H](N)C(=O)N1Cc2ccccc2C[C@H]1C(=O)N[C@H](C)C(N)=O (H-[Dmt]-[Tic]-[dA]-NH2)	158	> 10000	0.301		47.5	25.1	
